Compound activity (PubChem BioAssay)
Rows were chosen to be rich in hits. Some 2.1% of all compounds tested hit in one or more screens of this group.
RanGTP-Imp inh = inhibitors of RanGTP-importin-beta interaction, primary screen, biochemical, FRET, CFP-Ran, YFP-importin-beta, homogeneous | Ran GTPase (GTP-bound) - importin-beta complex | cell-free CFP-Ran/YFP-importin-beta FRET ratio | inhibition, % (concentration not given with the values) | 300,000 tested, 1.1% active;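 active = more than half of the replicate wells show a fall in the fluorescence ratio signal beyond about 16%, limit read from the data, passing the limit was not always enough; inconclusive = exactly half of the replicate wells pass the set limit; inactive = fewer than half of replicates pass the limit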;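 also: 0% = DMSO wells and 100% = Ran loaded with GDP instead of GTP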
pCIP destab = p/CIP-EGFP fusion destabilizers, primary screen, fluorescence, F442A cells; decrease of EGFP signal, % at 10 µM; Q05BA5; 290,000 tested, 0.01% active; 16 h;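 active = EGFP signal decrease of at least 30% at 10 µM or well 3 SD below plate mean, unless failing retest; inactive = the rest, including hits failing retest or dose response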
DSG3 Ab inh = inhibitors of pemphigus antibody binding to DSG3, primary screen, biochemical, bead-based, flow cytometry, scFv-GFP; Desmoglein-3 (Homo sapiens), P32926; DSG3-coupled beads, scFv-anti-DSG3-GFP binding; active compounds read low; binding (percent of control), % at 10 µM; 310,000 tested, 0.48% active; AID 588358, 2011;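 active = binding more than 3 SD below its plate's average and above zero; inconclusive = below that plate limit but binding exactly zero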;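 also: hits lower antibody fragment binding to DSG3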
Runt-SMMHC FRET = inhibitors of RUNX1 Runt–CBFb-SMMHC binding, primary screen, biochemical, FRET, Cerulean-Runt, Venus-CBFb-SMMHC, uHTS. Runt-related transcription factor 1 (Homo sapiens) + Core-binding factor subunit beta …. Cerulean-Runt/Venus-CBFb-SMMHC FRET ratio 530/480, 1 h. inhibition, % at 20 µM. 220,000 tested, 0.74% active;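 active = mean inhibition across duplicate retests at 20 µM reaching about 50%, limit read from the data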;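 also: 0% = DMSO wells and 100% = wells with excess untagged CBFb-SMMHC; inhibitors lower the FRET ratio by blocking Runt binding to CBFb-SMMHC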
Hck Nef HTS = inhibitors of Nef-activated human Hck kinase, primary screen, biochemical, Z-Lyte FRET, 384-well, Hck-YEEI; Tyrosine-protein kinase HCK (Homo sapiens), P08631; Recombinant Hck-YEEI plus Nef, Z-Lyte FRET kinase assay; inhibition, % at 20 µM; 220,000 tested, 0.68% active;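 active = Hck-Nef kinase inhibition above about 50%, limit read from the data; inactive = inhibition below that limit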;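 also: 0% = DMSO with Hck plus Nef and 100% = Hck alone without Nef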
Runt-CBFb FRET = inhibitors of RUNX1 Runt–CBFb binding, primary screen, biochemical, FRET, Cerulean-Runt, Venus-CBFb, uHTS; Cerulean-Runt/Venus-CBFb FRET ratio 530/480, 1 h; 220,000 tested, 0.46% active; AID 1496, 2009; inhibition, % at 20 µM;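 active = inhibition over about 50% at 20 µM in the single-dose screen, limit read from the data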;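 also: 0% = DMSO wells and 100% = excess unlabeled CBFb competitor control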
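Assay system: Cerulean-tagged RUNX1 Runt domain (FRET donor) fusion protein / Amount: 100 nM each of Venus-CBFb and Cerulean-Runt domain / Medium: Tris buffer pH 7.5 with salts and BSA / Also added: Venus-CBFb 100 nM / Schedule: 1 h complex formation plus 1 h compound treatment, room temperature / Signal: FRET fluorescence / Read-out: loss of energy transfer signal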
Starred values were filed as active, the others as inactive; u = inconclusive; x = not tested or not shown.

SMILES | RanGTP-Imp inh | pCIP destab | DSG3 Ab inh | Runt-SMMHC FRET | Hck Nef HTS | Runt-CBFb FRET
CCOCCOC(=O)C1=C(C)Nc2ccc(C)cc2S1 | 23* | 1 | 104 | 11 | 8 | 2
O=C(N/N=C/c1c(O)n(Cc2ccccc2)c(=O)c2ccccc12)c1cccnc1 | 0 | 11 | 110 | 87* | -25 | 36
Cc1ccc(O)c(-c2cc(-c3ccccc3[N+](=O)[O-])[nH]n2)c1 | 2 | -1 | 102 | 1 | 12 | -2
COc1ccc(/C=C(/C#N)C(=O)Nc2cccnc2)cc1OC | -1 | -15 | 98 | 1 | 9 | 0
Cc1nn(C)c(C(=O)Nc2ccc(S(=O)(=O)NC34CC5CC(CC(C5)C3)C4)cc2)c1Br | u | -15 | 17* | -6 | 7 | -1
O=C(Nc1cnn(Cc2ccccc2)c1)c1cc2nc(-c3ccco3)cc(C(F)(F)F)n2n1 | 17* | -12 | 102 | 6 | 1 | -4
O=S(=O)(NCc1ccc2c(c1)OCO2)c1ccc(F)c(F)c1 | -1 | -6 | 114 | x | x | x
Cc1c(O)c(CN2CCCC2)cc2c3c(c(=O)oc12)CCC3 | 14 | -24 | 103 | 37 | 34 | 26
Cc1cc2cc(CNC(=O)NC3CCCCC3)ccc2[nH]1 | 4 | -10 | 74* | -17 | -7 | -3
CC(C)(C)c1ccc(C(=O)Nc2ccc(O)c3c(=O)cc(-c4cccc(Cl)c4)oc23)cc1 | -7 | -6 | 100 | -7 | 25 | 2
COc1ccc2cc(C(c3nnnn3C(C)(C)C)N3CCc4ccccc4C3)c(=O)[nH]c2c1 (configuration not stated) | x | 11 | x | -34 | 7 | -18
COCCCn1c(=NC(=O)c2ccc3c(c2)OCO3)c(C#N)cc2c(=O)n3cccc(C)c3nc21 | x | -2 | x | 155* | x | 127*
Cc1nccn1CCOc1ccc(Cl)cc1 | -1 | -5 | 112 | x | x | x
CC(=O)C(Cc1ccccc1)NC(=O)COc1ccc2c(c1)OCO2 (configuration not stated) | x | x | 97 | x | x | x
COc1ccc(CNS(=O)(=O)NCc2ccc(C)cc2)cc1 | 3 | 16 | 101 | -6 | 22 | 1
O=C(O)CCCCCNC(=O)Cn1nnc2ccccc2c1=O | 7 | -5 | 99 | 0 | 14 | 0
CC(C)CN(C(=O)CN1CCC(C)CC1)c1c(N)n(CC(C)C)c(=O)[nH]c1=O | u | -5 | 105 | 2 | 2 | -1
Cc1sc(NC(=O)CCCC(=O)O)c(C(N)=O)c1-c1ccccc1 | 1 | 1 | 101 | -8 | 102* | 3
CCCC(C(=O)NC1CCCC1)N(C(=O)Cn1nnc(-c2ccc(C)o2)n1)C1CCCC1 (configuration not stated) | 1 | -16 | 90* | -2 | 1 | -9
O=C(COc1cc2oc(=O)c3c(c2cc1Cl)CCC3)Nc1cccnc1 | -5 | 1 | 77* | x | x | x
Fc1cccc(CN2CCN(Cc3nc(-c4cnccn4)no3)CC2)c1 | 1 | -7 | -16* | 2 | 20 | 0
Cc1cc(C)n(CCC(=O)N=Nc2c(O)[nH]c3ccc(Br)cc23)n1 | -4 | -8 | 96 | 6 | 25 | -1
O=C(O)C1CCCC2CN3CCc4c([nH]c5ccccc45)C3C(O)C21 (configuration not stated) | 30* | -6 | 120 | x | x | x
CCOC(=O)C1CCN(C(=O)c2ccc3nc(-c4ccc(OC)cc4)c(-c4ccc(OC)cc4)nc3c2)CC1 | 24* | -6 | 91 | x | x | x
O=S(=O)(c1ccc(N2CCC(c3ccc(Cl)cc3)=N2)cc1)N(CCO)CCO | u | -1 | 101 | 108* | 82* | 48
SMILES | RanGTP-Imp inh | pCIP destab | DSG3 Ab inh | Runt-SMMHC FRET | Hck Nef HTS | Runt-CBFb FRET
O=C1C=C(NCc2ccccc2)CCC1 | u | 2 | 84 | 0 | 4 | 2
Nc1cccc2c1C(=O)N(C(=O)c1cccc(S(=O)(=O)N3CCCCCC3)c1)C2=O | 19* | 2 | 93 | 62* | -19 | 12
CCOC(=O)C1(Cc2cccc(OC)c2)CCN(Cc2cnc(C)s2)CC1 | 45* | 7 | 98 | -1 | -1 | 2
COc1ccc2oc(=N)c(-c3nnc4n3CCCCC4)cc2c1 | 10 | -1 | 97 | 4 | -12 | 5
CC(=O)COc1ccc2c(c1C)O/C(=C\c1ccco1)C2=O | 18* | -22 | 115 | x | x | x
O=S(=O)(c1ccccc1)N1CCN(CC(O)COc2ccc3c(c2)CCC3)CC1 (configuration not stated) | -7 | -4 | 79* | 0 | 5 | -2
COc1ccc(-c2onc3ccc(Br)cc23)cc1 | -8 | -6 | 104 | -20 | 2 | 14
CN1CCc2c(sc3c2C(=O)NC(c2cn(Cc4ccccc4)c4ccccc24)N3)C1 (configuration not stated) | 60* | -16 | 120 | 70* | 14 | 63*
N#Cc1ccc(-c2ccc(F)cc2)nc1Oc1ccc(F)cc1 | -4 | -16 | 82* | -9 | 2 | 0
CC(C)c1ccc(S(=O)(=O)/N=C2\C=C(NS(=O)(=O)c3ccccc3)C(=O)c3ccccc32)cc1 | 1 | 4 | 92 | x | x | x
CCc1ccc(N2C(=O)C(Cl)=C(N3CCCCCC3)C2=O)cc1 | -2 | -10 | u | x | x | x
Cc1ccc2[nH]c(=O)c(C(c3nnnn3Cc3ccccc3)N3CCc4ccccc43)cc2c1 (configuration not stated) | 20* | -18 | 98 | -1 | -2 | 11
Cc1cc2oc(=O)c3c(c2cc1OC(=O)c1ccco1)CCCC3 | -3 | -8 | 102 | -4 | 17 | -1
O=c1cc(N2CCc3ccccc3C2)[nH]c(=O)n1Cc1ccc(F)cc1 | 80* | -14 | 106 | 16 | 0 | 2
Cc1ccc2nc(N3CCC(C(=O)O)CC3)nc(-c3ccccc3)c2c1 | 3 | -9 | 107 | 65 | 9 | 15
CCOC(=O)C1=CN(Cc2ccco2)S(=O)(=O)NC1c1cccc(OC)c1 (configuration not stated) | x | x | 108 | x | x | x
COCCCn1c(=NC(C)=O)c(C#N)cc2c(=O)n3cccc(C)c3nc21 | 82* | 14 | 93 | 82* | 39 | 57*
CC[C@@]1(C(=O)OC)N[C@H](CN(C)C(=O)COC)[C@@H]2C(=O)N(Cc3ccccc3)C(=O)[C@@H]21 | x | x | 96 | x | x | x
